Results as given in ChEMBL document CHEMBL3797161, “Design, Synthesis, and Immunological Evaluation of Benzyloxyalkyl-Substituted 1,2,3-Triazolyl α-GalCer Analogues” (ACS Med Chem Lett, 2016).
The source made the active and inactive calls. The calls are words filed in the database; no cut-off is given here.

Experiments:
Mus musculus [1] = organism: Mus musculus; assay: Binding affinity to CD1D in Balb/c mouse splenocytes assessed as increase in IL-2 production at 10 to 1000 ng/ml after 48 hrs by sandwich ELISA; type: cell-based
Method in brief: (§1)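 Splenocytes isolated from BALB/c mice were cultured in vitro with glycolipid (dissolved in DMSO) at 10, 100 or 1000 ng/mL for 48 h. IL-2, IL-4 and IFN-γ in the culture were measured by ELISA.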

[2] = Cytotoxicity against Balb/c mouse splenocytes assessed as reduction in cell proliferation up to 1000 ng/ml after 48 hrs by MTT assay; type: cell-based; details: splenocyte
Method in brief: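 Splenocytes from BALB/c mice were exposed to glycolipid at up to 1000 ng/mL for 48 h. Proliferation was read by MTT relative to untreated cells.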

T-cell = assay: Binding affinity to CD1D in Balb/c mouse splenocytes assessed as T cell stimulation by measuring increase in cytokine expression after 48 hrs by sandwich ELISA; type: cell-based; method in brief: as §1
[3] = Solubility of compound in DMSO at 10 to 1000 ng/ml; type: physicochemical
Mus musculus [4] = organism: Mus musculus; assay: Binding affinity to CD1D in Balb/c mouse splenocytes assessed as increase in IFN-gamma production at 10 to 1000 ng/ml after 48 hrs by sandwich ELISA; type: cell-based; method in brief: as §1
Mus musculus [5] = assay: Stimulation of IFN-gamma production in Balb/c mouse at 1 ug, iv after 2 to 48 hrs by sandwich ELISA; type: functional, organism-based
Method in brief: (§2)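 BALB/c mice received glycolipid intravenously, 1 μg per animal. IFN-γ and IL-4 expression was then measured in vivo.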

Mus musculus [6] = organism: Mus musculus; assay: Binding affinity to CD1D in Balb/c mouse splenocytes assessed as increase in IFN-gamma production at 1000 ng/ml at 24 hrs by sandwich ELISA; type: cell-based
Method in brief: (§3)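 For cytokine kinetics, BALB/c mouse splenocytes were treated in vitro with glycolipid at 1000 ng/mL. Culture supernatants were sampled at 2, 12 and 24 h, and IL-4 and IFN-γ were quantified.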

Mus musculus [7] = organism: Mus musculus; assay: Binding affinity to CD1D in Balb/c mouse splenocytes assessed as increase in IL-4 production at 10 to 1000 ng/ml after 48 hrs by sandwich ELISA; type: cell-based; method in brief: as §1
Mus musculus [8] = assay: Stimulation of IL-4 production in Balb/c mouse at 1 ug, iv after 2 to 48 hrs by sandwich ELISA; type: functional, organism-based; method in brief: as §2
[9] = biological target: T1, Antigen-presenting glycoprotein CD1d (Homo sapiens) (UniProt P15813); assay: Binding affinity to CD1D (unknown origin) assessed as increase in IL-2 production at 100 ng/ml preincubated for 16 hrs followed by Valpha-14 Vbeta-8.2 DN3A4-1.2(1.2) iNKT hybridoma cells addition to compound-CD1D mixture measured after 16 hrs by sandwich ELISA
T1 sequence (whole entry): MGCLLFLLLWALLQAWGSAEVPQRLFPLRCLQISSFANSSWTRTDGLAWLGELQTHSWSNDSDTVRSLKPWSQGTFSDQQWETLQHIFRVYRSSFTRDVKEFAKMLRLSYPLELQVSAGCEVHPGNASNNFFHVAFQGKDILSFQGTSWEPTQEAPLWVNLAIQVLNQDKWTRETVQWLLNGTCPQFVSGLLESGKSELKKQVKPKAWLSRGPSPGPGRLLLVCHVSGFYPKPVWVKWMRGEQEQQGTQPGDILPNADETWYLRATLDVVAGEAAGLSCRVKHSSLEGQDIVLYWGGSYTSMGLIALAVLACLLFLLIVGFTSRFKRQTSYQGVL
Method in brief: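 Glycolipid incubated with CD1d protein for 16 h, then exposed to Vα14 Vβ8.2 DN3A4–1.2 (1.2) iNKT hybridoma cells; IL-2 secreted into the medium quantified.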

Mus musculus [10] = organism: Mus musculus; assay: Binding affinity to CD1D in Balb/c mouse splenocytes assessed as increase in IFN-gamma production at 1000 ng/ml up to 12 hrs by sandwich ELISA; type: cell-based; method in brief: as §3
Mus musculus [11] = organism: Mus musculus; assay: Binding affinity to CD1D in Balb/c mouse splenocytes assessed as increase in IL-4 production at 1000 ng/ml up to 24 hrs by sandwich ELISA; type: cell-based; method in brief: as §3
Mus musculus [12] = organism: Mus musculus; assay: Binding affinity to CD1D in Balb/c mouse splenocytes assessed as increase in IL-4 production at 1000 ng/ml at 2 hrs by sandwich ELISA; type: cell-based; method in brief: as §3
Mus musculus [13] = organism: Mus musculus; assay: Binding affinity to CD1D in Balb/c mouse splenocytes assessed as increase in IFN-gamma production at 1000 ng/ml after 48 hrs by sandwich ELISA; type: cell-based

CCCCCCCCCCCCCC[C@@H](O)[C@@H](O)[C@H](CO[C@H]1O[C@H](CO)[C@H](O)[C@H](O)[C@H]1O)n1cc(COCCCCOCc2ccccc2)nn1
Activity (Mus musculus [1]): Active | Activity [2]: Non-toxic | Activity (T-cell): Dose-dependent effect | solubility [3]: soluble

CCCCCCCCCCCCCC[C@@H](O)[C@@H](O)[C@H](CO[C@H]1O[C@H](CO)[C@H](O)[C@H](O)[C@H]1O)n1cc(COCCCCCCCCCCCCOCc2ccccc2)nn1
Activity (Mus musculus [1]): Active | Activity [2]: Non-toxic | Activity (T-cell): Dose-dependent effect | solubility [3]: soluble

CCCCCCCCCCCCCCCCCCCCCCCCCC(=O)N[C@@H](CO[C@H]1O[C@H](CO)[C@H](O)[C@H](O)[C@H]1O)[C@H](O)[C@H](O)CCCCCCCCCCCCCC [RGI-7000]
Activity (Mus musculus [1]): Active | Activity (Mus musculus [4]): Active | Activity [2]: Non-toxic | Activity (Mus musculus [5]): Active | Activity (Mus musculus [6]): Active | Activity (Mus musculus [7]): Active | Activity (Mus musculus [8]): Active | Activity [9]: Active | Activity (Mus musculus [10]): Active | Activity (Mus musculus [11]): Active | Activity (Mus musculus [12]): Active

CCCCCCCCCCCCCC[C@@H](O)[C@@H](O)[C@H](CO[C@H]1O[C@H](CO)[C@H](O)[C@H](O)[C@H]1O)n1cc(COCCCCCCCCOCc2ccccc2)nn1
Activity (Mus musculus [1]): Active | Activity [2]: Non-toxic | Activity (Mus musculus [5]): Active | Activity (T-cell): Dose-dependent effect | solubility [3]: soluble | Activity (Mus musculus [8]): Active

CCCCCCCCCCCCCC[C@@H](O)[C@@H](O)[C@H](CO[C@H]1O[C@H](CO)[C@H](O)[C@H](O)[C@H]1O)n1cc(COCCCCCCOCc2ccccc2)nn1
Activity (Mus musculus [1]): Active | Activity [2]: Non-toxic | Activity (T-cell): Dose-dependent effect | solubility [3]: soluble | Activity (Mus musculus [13]): Active

CCCCCCCCCCCCCC[C@@H](O)[C@@H](O)[C@H](CO[C@H]1O[C@H](CO)[C@H](O)[C@H](O)[C@H]1O)n1cc(COCCCCCCCCCCCCOCCCCOCc2ccccc2)nn1
Activity (Mus musculus [1]): Active | Activity (Mus musculus [4]): Active | Activity [2]: Non-toxic | Activity (Mus musculus [5]): inactive | Activity (Mus musculus [6]): Active | Activity (T-cell): Dose-dependent effect | solubility [3]: soluble | Activity (Mus musculus [7]): Active | Activity (Mus musculus [8]): inactive | Activity [9]: Active | Activity (Mus musculus [10]): inactive | Activity (Mus musculus [11]): inactive | Activity (Mus musculus [12]): Active

CCCCCCCCCCCCCC[C@@H](O)[C@@H](O)[C@H](CO[C@H]1O[C@H](CO)[C@H](O)[C@H](O)[C@H]1O)n1cc(COCCCCCCCCCCCCOCCOCc2ccccc2)nn1
Activity (Mus musculus [1]): Active | Activity [2]: Non-toxic | Activity (T-cell): Dose-dependent effect | solubility [3]: soluble | Activity (Mus musculus [13]): Active

CCCCCCCCCCCCCC[C@@H](O)[C@@H](O)[C@H](CO[C@H]1O[C@H](CO)[C@H](O)[C@H](O)[C@H]1O)n1cc(COCCCCCCCCCCCCOCCCCCCOCc2ccccc2)nn1
Activity (Mus musculus [1]): Active | Activity (Mus musculus [4]): Active | Activity [2]: Non-toxic | Activity (Mus musculus [5]): inactive | Activity (Mus musculus [6]): Active | Activity (T-cell): Dose-dependent effect | solubility [3]: soluble | Activity (Mus musculus [7]): Active | Activity (Mus musculus [8]): inactive | Activity [9]: Active | Activity (Mus musculus [10]): inactive | Activity (Mus musculus [11]): inactive | Activity (Mus musculus [12]): Active

CCCCCCCCCCCCCC[C@@H](O)[C@@H](O)[C@H](CO[C@H]1O[C@H](CO)[C@H](O)[C@H](O)[C@H]1O)n1cc(COCCOCc2ccccc2)nn1
Activity (Mus musculus [1]): inactive | Activity [2]: Non-toxic | Activity (T-cell): Dose-dependent effect | solubility [3]: soluble

CCCCCCCCCCCCCC[C@@H](O)[C@@H](O)[C@H](CO[C@H]1O[C@H](CO)[C@H](O)[C@H](O)[C@H]1O)n1cc(COCCCCCCCCCCOCc2ccccc2)nn1
Activity (Mus musculus [1]): Active | Activity [2]: Non-toxic | Activity (T-cell): Dose-dependent effect | solubility [3]: soluble
